How the values were obtained:
[1] = system: MCF-7 breast cancer cell line; assay: Anticancer screening, MTT assay; assay type: cell-based, human
Outline: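 MCF-7 cells were seeded at 10,000 cells/well and grown 24 h in DMEM with 10% FBS and 1% antibiotic at 37 °C, 5% CO2. They were then exposed for 24 h to a range of test compound concentrations prepared in incomplete medium. MTT was added at 250 µg/ml final for 2 h, the supernatant was removed, and formazan was dissolved in DMSO. Absorbance was read at 540 nm, in triplicate.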

[2] = system: C. albicans (ATCC SC5314); assay: Antifungal activity, broth microdilution MIC; assay type: cell-based
DHFR = target: T1, DHFR (Homo sapiens, UniProt P00374); assay: DHFR inhibition assay; assay type: biochemical; conditions: from IC50 values
T1 sequence (P00374 1-187): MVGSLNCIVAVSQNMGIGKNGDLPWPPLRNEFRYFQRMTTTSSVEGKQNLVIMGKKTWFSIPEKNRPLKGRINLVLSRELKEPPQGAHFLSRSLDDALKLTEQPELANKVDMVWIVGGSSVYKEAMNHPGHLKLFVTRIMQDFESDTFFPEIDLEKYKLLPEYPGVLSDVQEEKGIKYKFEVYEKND

SMILES	Anticancer activity against MCF-7, in words [1]	Inhibitory activity against fungal strain C. albicans, in words [2]	DHFR inhibitory potency relative to methotrexate (DHFR)
CC1CCC(C(C)C)C(OC(=O)C=Cc2ccc(O)c(O)c2)C1 (stereo not drawn) [CE3, 2-isopropyl-5-methylcyclohexyl 3-(3,4-dihydroxyphenyl)acrylate]	moderate anticancer activity	moderate action	–
CC(C)NCC(COc1cccc2ccccc12)OC(=O)C=Cc1ccc(O)c(O)c1 (stereo not drawn) [CE11, 1-(isopropylamino)−3-(naphthalen-1-yloxy)propan-2-yl 3-(3,4-dihydroxyphenyl)acrylate]	–	–	approximately four times more effective than methotrexate
O=C(C=Cc1ccc(O)c(O)c1)OCCc1ccccc1 [CE12, Phenethyl 3-(3,4-dihydroxyphenyl)acrylate]	–	moderate action	–
Nc1ccccc1OC(=O)C=Cc1ccc(O)c(O)c1 [CE17, 2-aminophenyl 3-(3,4-dihydroxyphenyl)acrylate]	moderate anticancer activity	moderate action	–

— publication PMC11658390 (BMC Chemistry, 2024)
